Six compounds from ChEMBL document CHEMBL3751740, “New MKLP-2 inhibitors in the paprotrain series: Design, synthesis and biological evaluations” (Bioorg Med Chem, 2016) can be followed below.

Test [1] has as its target T1, Kinesin-like protein KIF20A (Homo sapiens, UniProt O95235).
T1 sequence (O95235 whole entry): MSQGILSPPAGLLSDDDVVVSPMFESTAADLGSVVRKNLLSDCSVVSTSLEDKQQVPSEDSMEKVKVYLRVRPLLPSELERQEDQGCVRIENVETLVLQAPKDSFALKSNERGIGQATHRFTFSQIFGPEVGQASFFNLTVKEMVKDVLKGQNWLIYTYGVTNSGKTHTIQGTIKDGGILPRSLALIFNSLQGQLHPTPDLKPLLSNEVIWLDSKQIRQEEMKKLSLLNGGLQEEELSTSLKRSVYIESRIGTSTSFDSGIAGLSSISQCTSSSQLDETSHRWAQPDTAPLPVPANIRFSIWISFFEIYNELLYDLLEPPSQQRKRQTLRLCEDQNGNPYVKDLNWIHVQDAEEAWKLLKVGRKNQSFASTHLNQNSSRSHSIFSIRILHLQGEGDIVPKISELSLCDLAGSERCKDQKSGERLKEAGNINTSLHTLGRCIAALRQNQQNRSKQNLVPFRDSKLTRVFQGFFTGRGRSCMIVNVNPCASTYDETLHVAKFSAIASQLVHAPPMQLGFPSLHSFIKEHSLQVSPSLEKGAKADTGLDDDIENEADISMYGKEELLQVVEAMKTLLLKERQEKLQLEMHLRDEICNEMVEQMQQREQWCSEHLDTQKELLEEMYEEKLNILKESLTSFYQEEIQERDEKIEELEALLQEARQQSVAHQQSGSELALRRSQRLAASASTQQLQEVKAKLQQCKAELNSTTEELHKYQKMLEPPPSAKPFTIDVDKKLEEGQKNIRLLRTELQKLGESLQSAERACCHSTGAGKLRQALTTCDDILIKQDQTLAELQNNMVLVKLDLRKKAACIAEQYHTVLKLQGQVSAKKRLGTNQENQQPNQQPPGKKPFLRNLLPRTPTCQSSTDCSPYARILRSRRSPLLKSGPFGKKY
The test is described as follows: Inhibition of N-terminal MKLP2 (56 to 505 residues) ATPase basal activity isolated from human hepatocellular carcinoma cells by pyruvate kinase/lactate dehydrogenase enzyme linked assay. The following applies: for pIC50: read-out: IC50.

Test [2] is filed under the species Ovis aries. In words: Inhibition of sheep brain tubulin polymerization by UV spectrophotometric analysis. Further details: concentration or dose not given beside the values. In a few lines: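 Tubulin purified from sheep brain by two assembly/disassembly cycles, about 2–3 mg/mL in 0.1 M MES, 0.5 mM MgCl2, 1 mM EGTA, 1 mM GTP, pH 6.6. Compound in DMSO added at 0 °C, then moved to a 37 °C thermostated cell. Assembly followed by turbidity at 350 nm for a few min.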

For test [3], the system named is KB. The test is described as follows: Growth inhibition of human KB cells at 10 uM after 72 hrs by MTS assay. The format is functional. The following applies: read-out: GI. The gist of the method:
(§1)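 KB cells were grown in DMEM with 25 mM glucose and 10% FCS at 37 °C, 5% CO2, and seeded at 500 cells/well. 24 h later, compound in DMSO (1% final) was added at 10 µM or 1 µM for 72 h; controls received DMSO alone. Runs were in duplicate. Viable cells were read with MTS at 490 nm.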
A general note: Tetrazolium dyes change colour on reduction, which living cells bring about.

The target in test [4] is T1, Kinesin-like protein KIF20A. The test is described as follows: Inhibition of microtubule-stimulated N-terminal MKLP-2 (56 to 505 residues) ATPase activity isolated from human hepatocellular carcinoma cells by pyruvate kinase/lactate dehydrogenase enzyme linked assay. The conditions noted are these: read-out: IC50.
The species named for test [5] is Ovis aries. The test is described as follows: Induction of sheep brain microtubule disassembly by UV spectrophotometric analysis. In a few lines:
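Sheep brain tubulin, purified by two assembly/disassembly cycles and held in MES buffer with GTP at pH 6.6, was polymerized at 37 °C for 10 min. Compound was then added to the MTs at 0 °C and depolymerization was followed over the next few minutes by turbidity at 350 nm.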

Test [6] can be described thus: Growth inhibition of human HCT116 cells incubated for 4 days by WST-1 assay. The conditions noted are these: HCT-116, 96 h. It counts as functional. The gist of the method:
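Cells were kept at 37 °C under 5% CO2 and plated on day 0 at 500–5000 cells/well. On day 1 they received ten concentrations from 0.0025 to 50 µM (final), in triplicate. On day 4 WST-1 was added, followed by 30 min–4 h incubation and absorbance at 450 nm. GI50 is the concentration killing 50% of cells.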

The test system of test [7] is KB. The test is described as follows: Growth inhibition of human KB cells at 1 uM after 72 hrs by MTS assay. It counts as functional. The conditions noted are these: read-out: GI. The gist of the method: as §1
Test [8] concerns the target Centromere-associated protein E (Homo sapiens) (UniProt Q02224). In words: Inhibition of porcine brain microtubule-stimulated human recombinant GST-tagged CENP-E ATPase activity at 1 mM by microplate reader in presence of Mg2+ ATP relative to control. The gist of the method: (§2)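 Motor domain at 15 µM final, in 7.5 mM PIPES-NaOH pH 7.0 with […], 10 µM Taxol, ELIPA 1 and 2 reagents and 1.25 mg/mL microtubules. AMP-PNP, a slowly hydrolysable ATP analog and general ATPase inhibitor, tested at 1 mM. Reaction started with 1 mM Mg2+ATP at 22 °C and read kinetically at 360 nm. Run in triplicate.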

Test [9] concerns the target T2, Kinesin-like protein KIF3C (Homo sapiens) (UniProt O14782).
T2 sequence (whole entry): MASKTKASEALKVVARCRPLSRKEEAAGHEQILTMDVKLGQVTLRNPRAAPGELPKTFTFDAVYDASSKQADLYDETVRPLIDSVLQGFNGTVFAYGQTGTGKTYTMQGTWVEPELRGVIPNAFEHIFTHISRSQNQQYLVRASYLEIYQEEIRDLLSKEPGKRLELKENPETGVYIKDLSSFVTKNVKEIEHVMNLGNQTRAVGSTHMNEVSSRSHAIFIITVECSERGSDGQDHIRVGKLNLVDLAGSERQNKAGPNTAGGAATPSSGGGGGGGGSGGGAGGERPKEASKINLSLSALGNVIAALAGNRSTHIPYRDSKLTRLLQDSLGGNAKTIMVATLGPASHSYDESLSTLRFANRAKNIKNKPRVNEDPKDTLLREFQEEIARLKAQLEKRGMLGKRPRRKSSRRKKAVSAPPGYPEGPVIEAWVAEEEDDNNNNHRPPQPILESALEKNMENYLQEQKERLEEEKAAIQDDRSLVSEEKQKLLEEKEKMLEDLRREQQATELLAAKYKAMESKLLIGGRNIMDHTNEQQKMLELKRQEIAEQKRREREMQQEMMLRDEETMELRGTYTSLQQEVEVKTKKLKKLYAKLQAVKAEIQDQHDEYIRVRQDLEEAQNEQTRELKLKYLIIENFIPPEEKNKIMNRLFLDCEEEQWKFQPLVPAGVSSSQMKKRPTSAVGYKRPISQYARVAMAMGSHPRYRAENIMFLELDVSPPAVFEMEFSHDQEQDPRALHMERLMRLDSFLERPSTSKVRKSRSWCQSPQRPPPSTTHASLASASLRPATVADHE
In words: Inhibition of porcine brain microtubule-stimulated human recombinant GST-tagged KIF3C ATPase activity at 1 mM by microplate reader in presence of Mg2+ ATP relative to control. The gist of the method:
as §2

Each structure is given as a SMILES string. pIC50: −log10 of the molar value. Activity calls are given as the source filed them. The rule behind the calls is not given here. Where only a bound is given, the exact number is not on record here.

Sequence of Centromere-associated protein E (Homo sapiens) (Q02224 whole entry, the tested form may be a part): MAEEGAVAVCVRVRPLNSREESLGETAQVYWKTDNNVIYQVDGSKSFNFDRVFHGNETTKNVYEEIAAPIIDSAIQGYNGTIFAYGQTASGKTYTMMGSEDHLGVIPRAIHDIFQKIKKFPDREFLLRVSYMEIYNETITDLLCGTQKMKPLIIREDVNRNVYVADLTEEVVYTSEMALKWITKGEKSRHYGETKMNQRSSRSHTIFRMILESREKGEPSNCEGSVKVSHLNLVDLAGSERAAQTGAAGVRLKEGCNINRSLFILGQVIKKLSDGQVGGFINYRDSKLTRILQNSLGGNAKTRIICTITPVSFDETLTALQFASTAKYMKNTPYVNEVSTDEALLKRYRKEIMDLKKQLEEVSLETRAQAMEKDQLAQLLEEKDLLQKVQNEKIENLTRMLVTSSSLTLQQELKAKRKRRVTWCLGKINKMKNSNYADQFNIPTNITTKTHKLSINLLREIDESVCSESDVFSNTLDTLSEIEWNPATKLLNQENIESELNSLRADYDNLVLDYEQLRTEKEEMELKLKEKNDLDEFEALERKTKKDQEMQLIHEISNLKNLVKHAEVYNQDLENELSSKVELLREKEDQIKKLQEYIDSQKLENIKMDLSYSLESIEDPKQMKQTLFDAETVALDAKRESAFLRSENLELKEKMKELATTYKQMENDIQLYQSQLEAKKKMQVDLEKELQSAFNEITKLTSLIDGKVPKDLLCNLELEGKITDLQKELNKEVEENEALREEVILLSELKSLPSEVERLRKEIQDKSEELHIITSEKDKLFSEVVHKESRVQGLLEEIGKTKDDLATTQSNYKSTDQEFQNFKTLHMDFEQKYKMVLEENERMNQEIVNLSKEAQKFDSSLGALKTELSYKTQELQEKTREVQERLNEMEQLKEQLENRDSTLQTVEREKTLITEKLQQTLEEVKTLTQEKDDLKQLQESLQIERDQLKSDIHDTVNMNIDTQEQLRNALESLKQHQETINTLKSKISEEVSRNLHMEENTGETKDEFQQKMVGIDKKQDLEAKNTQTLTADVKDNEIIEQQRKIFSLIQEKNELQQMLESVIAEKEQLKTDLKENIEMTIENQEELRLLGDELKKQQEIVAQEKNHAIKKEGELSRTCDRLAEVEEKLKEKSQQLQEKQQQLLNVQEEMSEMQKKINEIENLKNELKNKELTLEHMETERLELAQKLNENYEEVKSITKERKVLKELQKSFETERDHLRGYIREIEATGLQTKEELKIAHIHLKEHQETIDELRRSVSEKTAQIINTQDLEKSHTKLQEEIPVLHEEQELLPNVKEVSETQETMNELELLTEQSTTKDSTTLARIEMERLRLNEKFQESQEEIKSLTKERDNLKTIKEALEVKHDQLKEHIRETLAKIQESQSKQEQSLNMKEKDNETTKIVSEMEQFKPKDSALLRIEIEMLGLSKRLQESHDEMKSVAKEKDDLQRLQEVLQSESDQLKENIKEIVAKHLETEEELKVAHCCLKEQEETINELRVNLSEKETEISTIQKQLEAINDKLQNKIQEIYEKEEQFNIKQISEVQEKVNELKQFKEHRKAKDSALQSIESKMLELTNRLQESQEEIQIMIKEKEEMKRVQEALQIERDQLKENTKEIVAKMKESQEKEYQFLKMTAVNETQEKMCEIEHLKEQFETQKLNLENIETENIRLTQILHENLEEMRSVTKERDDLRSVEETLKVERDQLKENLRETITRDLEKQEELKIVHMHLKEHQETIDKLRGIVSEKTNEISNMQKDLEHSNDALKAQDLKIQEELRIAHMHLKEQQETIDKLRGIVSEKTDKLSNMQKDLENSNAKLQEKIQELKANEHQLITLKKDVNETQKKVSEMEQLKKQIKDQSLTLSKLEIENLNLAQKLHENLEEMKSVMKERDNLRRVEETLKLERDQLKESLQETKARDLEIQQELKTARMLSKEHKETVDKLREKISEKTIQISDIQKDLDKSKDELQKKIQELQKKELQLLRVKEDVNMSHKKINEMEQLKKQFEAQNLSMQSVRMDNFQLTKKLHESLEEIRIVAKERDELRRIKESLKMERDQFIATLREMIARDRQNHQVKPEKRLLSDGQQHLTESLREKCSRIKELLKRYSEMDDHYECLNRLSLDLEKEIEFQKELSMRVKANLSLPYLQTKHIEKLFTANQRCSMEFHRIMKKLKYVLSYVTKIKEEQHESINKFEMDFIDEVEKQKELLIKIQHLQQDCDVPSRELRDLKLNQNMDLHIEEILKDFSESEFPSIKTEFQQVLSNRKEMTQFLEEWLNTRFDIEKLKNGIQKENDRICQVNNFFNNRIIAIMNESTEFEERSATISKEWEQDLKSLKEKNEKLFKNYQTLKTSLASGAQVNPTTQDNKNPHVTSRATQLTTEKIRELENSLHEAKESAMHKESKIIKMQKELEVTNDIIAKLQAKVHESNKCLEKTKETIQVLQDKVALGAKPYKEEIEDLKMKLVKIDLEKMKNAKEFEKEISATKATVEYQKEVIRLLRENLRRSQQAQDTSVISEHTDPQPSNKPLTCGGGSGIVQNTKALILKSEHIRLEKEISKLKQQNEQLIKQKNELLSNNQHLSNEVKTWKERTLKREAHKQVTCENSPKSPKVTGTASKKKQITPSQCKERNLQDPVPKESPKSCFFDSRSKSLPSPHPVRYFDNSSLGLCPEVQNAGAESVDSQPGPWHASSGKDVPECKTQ

`COc1cccc2[nH]cc(/C(C#N)=C/c3cccnc3)c12`: the pIC50 in test [1] was 5.38; in test [4] it was 5.48. Besides, the inhibition entry in test [2] was “inactive”. In addition, the inhibition of growth at 10 µM in test [3] worked out at 27%. In test [5], the result was inactive.

Take `COc1ccc2[nH]cc(/C(C#N)=C/c3cccnc3)c2c1`: the results for the pIC50 in [1] and in test [4] were 5.92 and 6.64, respectively. For the same compound, the inhibition result in test [2] is “inactive”. The inhibition of growth at 10 µM in test [3] was found to be 57%. The same compound registered a GI50 in [6] of 32.2 µM.

Take `N#C/C(=C\c1ccc2c(c1)OCO2)c1c[nH]c2ccccc12`: the pIC50 in [1] was 4.84; in test [4] it was 5.29. This compound also came in with an inhibition in test [2] (concentration not given here) of 35%. In test [3], the inhibition of growth at 10 µM was determined as 100%. The inhibition of growth at 1 µM in test [7] was determined as 11%. Besides, in test [5], the result was inactive.

For the compound `N#C/C(=C\c1cccnc1)c1c[nH]c2ccc(OCc3ccccc3)cc12`, the IC50 entry in test [1] was “Not Active”. Further, in test [2] (concentration not given here), the inhibition amounted to 12%. For the same compound, the inhibition of growth at 10 µM in test [3] is 57%. The pIC50 in [4] was 5.89. For the same compound, the result in test [5] was inactive.

Take `Nc1ncnc2c1ncn2[C@@H]1O[C@H](COP(=O)(O)OP(=O)(O)NP(=O)(O)O)[C@@H](O)[C@H]1O`: the inhibition in test [8] and in [9] was greater than 30% throughout.

For the compound `COc1ccc2c(/C(C#N)=C/c3cccnc3)c[nH]c2c1`, the values for the pIC50 in test [1] and in [4] were 5.25 and 5.27, respectively. Also, the inhibition in test [2] (concentration not given here) turned out to be 54%. The inhibition of growth at 10 µM in test [3] turned out to be 87%. The inhibition of growth at 1 µM in test [7] came out at 78%. In test [5], the result was inactive.

As usually defined, the pIC50 is −log10 of the IC50, conventionally taken in molar units. As a reminder, the inhibition is the drop in the measured response relative to a control, in per cent. Usually GI50 stands for the concentration giving 50% growth inhibition.
